ChEMBL document CHEMBL5260824, “9-Deazapurines as Broad-Spectrum Inhibitors of the ABC Transport Proteins P-Glycoprotein, Multidrug Resistance-Associated Protein 1, and Breast Cancer Resistance Protein” (J Med Chem, 2017)

How the values were obtained:
[1] = target: ATP-dependent translocase ABCB1 (Homo sapiens, UniProt P08183); experiment: Inhibition of P-gp (unknown origin) incubated for 30 mins by calcein AM analysis
Outline: (§1)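 A2780/ADR cells (doxorubicin-selected, P-gp overexpressing), about 30,000 per well in Krebs-HEPES buffer pH 7.4, incubated 30 min at 37 °C with compound (100 nM–100 µM added solutions). Calcein AM (3.125 µM solution added) then fluorescence read every 60 s at 37 °C, ex 485/em 520 nm; slope over minutes 5–30 plotted vs log concentration. Cyclosporine A 10 µM = 100% inhibition, buffer = 0%.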

P-gp (ABCB1) [2] = target: T1, P-gp (ABCB1) (Homo sapiens, UniProt P08183); experiment: Inhibition of P-gp (unknown origin) at 10 uM incubated for 30 mins by calcein AM analysis relative to control; details: probe calcein AM; outline: as §1
T1 sequence (P08183 whole entry): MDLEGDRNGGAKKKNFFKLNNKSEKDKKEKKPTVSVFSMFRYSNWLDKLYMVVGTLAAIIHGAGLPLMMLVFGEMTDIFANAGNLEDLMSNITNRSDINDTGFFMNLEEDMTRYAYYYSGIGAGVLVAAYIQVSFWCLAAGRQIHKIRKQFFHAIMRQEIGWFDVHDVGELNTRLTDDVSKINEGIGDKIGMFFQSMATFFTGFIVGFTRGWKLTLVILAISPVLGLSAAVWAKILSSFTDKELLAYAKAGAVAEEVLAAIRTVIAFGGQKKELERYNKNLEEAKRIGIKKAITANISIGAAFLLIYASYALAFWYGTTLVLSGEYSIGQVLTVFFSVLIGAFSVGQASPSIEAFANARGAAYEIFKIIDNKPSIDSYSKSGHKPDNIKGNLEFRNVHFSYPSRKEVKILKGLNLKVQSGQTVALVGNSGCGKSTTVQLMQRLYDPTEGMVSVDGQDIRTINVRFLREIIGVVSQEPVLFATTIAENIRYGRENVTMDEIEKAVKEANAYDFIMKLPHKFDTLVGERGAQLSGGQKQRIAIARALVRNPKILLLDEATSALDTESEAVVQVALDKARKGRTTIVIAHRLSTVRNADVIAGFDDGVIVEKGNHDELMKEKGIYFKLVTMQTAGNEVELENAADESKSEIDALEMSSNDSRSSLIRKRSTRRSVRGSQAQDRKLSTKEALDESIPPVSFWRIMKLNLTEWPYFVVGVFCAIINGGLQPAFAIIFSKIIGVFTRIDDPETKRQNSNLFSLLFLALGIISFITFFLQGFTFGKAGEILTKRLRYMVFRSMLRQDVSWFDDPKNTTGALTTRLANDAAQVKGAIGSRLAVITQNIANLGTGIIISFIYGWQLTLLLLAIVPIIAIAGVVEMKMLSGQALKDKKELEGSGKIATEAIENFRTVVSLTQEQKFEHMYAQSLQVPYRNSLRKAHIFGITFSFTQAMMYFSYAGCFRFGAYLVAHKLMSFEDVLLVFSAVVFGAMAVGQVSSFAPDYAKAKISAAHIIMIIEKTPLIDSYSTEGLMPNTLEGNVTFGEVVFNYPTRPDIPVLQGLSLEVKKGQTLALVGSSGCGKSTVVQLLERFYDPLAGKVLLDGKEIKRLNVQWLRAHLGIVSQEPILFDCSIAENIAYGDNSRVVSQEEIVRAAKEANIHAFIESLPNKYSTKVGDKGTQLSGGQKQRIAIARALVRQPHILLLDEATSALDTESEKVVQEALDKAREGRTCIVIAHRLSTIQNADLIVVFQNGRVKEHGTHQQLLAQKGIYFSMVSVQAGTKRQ

[3] = target: Multidrug resistance-associated protein 1 (Homo sapiens, UniProt P33527); experiment: Inhibition of MRP1 in human NCI-H69AR cells incubated for 180 mins in presence of daunorubicin by flow cytometry analysis; type: cell-based
Sequence of Multidrug resistance-associated protein 1 (P33527 whole entry): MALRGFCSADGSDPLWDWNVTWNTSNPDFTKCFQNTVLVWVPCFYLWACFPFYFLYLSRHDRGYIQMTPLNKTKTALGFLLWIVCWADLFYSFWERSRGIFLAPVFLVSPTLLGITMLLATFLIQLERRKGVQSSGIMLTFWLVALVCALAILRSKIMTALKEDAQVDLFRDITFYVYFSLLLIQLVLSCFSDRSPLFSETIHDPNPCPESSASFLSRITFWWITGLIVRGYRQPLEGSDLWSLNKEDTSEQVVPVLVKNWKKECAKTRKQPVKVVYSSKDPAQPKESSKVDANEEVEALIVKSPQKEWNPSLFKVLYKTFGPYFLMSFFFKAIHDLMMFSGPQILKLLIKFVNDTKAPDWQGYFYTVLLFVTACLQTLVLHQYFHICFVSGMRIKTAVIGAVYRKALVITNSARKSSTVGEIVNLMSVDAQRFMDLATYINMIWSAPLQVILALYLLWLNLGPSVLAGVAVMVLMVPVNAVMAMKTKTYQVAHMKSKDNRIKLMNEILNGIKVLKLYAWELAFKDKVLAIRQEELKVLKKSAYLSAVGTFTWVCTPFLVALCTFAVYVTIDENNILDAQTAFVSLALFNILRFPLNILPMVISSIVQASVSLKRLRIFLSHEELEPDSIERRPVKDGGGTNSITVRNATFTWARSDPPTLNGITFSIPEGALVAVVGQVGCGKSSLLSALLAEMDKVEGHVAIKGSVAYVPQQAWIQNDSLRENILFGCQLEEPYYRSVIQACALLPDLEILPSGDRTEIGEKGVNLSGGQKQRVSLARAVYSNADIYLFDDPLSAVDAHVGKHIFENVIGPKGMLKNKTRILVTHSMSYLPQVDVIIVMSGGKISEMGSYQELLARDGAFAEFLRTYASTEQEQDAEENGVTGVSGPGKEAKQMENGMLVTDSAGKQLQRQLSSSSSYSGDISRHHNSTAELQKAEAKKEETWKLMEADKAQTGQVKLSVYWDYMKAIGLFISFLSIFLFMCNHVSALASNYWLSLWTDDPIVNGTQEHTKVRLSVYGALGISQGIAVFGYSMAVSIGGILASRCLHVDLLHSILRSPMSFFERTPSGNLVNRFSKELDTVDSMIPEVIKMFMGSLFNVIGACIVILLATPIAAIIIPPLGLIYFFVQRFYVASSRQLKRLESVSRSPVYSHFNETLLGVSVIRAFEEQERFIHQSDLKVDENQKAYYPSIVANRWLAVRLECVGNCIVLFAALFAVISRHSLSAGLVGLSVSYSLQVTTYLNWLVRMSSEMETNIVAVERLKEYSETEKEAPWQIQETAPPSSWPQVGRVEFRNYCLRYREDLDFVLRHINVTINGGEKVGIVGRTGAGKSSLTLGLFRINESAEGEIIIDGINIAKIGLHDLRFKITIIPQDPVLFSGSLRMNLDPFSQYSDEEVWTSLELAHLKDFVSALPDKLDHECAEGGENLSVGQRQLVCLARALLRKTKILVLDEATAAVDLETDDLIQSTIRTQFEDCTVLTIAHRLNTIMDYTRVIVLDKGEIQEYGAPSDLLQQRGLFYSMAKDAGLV
Outline: (§2)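 H69AR cells (doxorubicin-selected small cell lung cancer, RPMI-1640/20% FBS), about 60,000 per well, preincubated 15 min with compound (100 nM–100 µM added solutions, in unsupplemented medium), then daunorubicin (30 µM solution added); steady state after 180 min, 37 °C, 5% CO2. Cells resuspended; flow cytometry, 488 nm excitation, FL3 (≥670 nm). Reference inhibitor 75 at 10 µM = 100%; Imax relative to it.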

BCRP (ABCG2) = target: T2, BCRP (ABCG2) (Homo sapiens, UniProt Q9UNQ0); experiment: Inhibition of BCRP (unknown origin) expressed in dog MDCK-II cells at 10 uM using pheophorbide A as substrate preincubated for 20 mins followed by substrate addition and measured after 120 mins by flow cytometry analysis relative to control; type: cell-based; details: probe pheophorbide A
T2 sequence (Q9UNQ0 whole entry): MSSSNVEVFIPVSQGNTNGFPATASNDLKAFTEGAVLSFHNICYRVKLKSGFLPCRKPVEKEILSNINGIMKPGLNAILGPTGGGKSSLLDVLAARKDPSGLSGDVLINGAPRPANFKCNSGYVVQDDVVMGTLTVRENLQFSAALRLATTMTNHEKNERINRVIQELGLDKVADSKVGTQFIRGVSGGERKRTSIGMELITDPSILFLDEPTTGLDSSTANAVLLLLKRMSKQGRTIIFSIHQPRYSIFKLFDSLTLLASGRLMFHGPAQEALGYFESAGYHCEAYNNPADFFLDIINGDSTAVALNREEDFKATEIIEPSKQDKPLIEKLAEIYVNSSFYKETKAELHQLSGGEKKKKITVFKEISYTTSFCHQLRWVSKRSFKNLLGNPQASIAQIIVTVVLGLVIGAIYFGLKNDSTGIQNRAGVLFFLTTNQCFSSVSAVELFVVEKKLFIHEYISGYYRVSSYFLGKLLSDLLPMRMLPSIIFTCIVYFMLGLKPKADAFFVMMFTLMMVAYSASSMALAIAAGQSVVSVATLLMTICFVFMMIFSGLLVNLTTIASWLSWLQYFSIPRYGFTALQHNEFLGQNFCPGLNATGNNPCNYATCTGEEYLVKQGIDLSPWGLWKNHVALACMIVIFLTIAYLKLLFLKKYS
Outline: (§3)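 MDCK II cells transfected with human wild-type BCRP cDNA C-terminally fused to GFP, grown in DMEM/10% FBS. About 45,000 cells per well preincubated 20 min at 37 °C, 5% CO2 with compound (100 nM–100 µM added solutions), then pheophorbide A (5 µM solution added) for 120 min to steady state. Resuspended; flow cytometry, 488 nm excitation, FL3 (≥670 nm); GFP in FL1. Reference inhibitor 24 at 10 µM = 100%.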

[4] = target: T3, Broad substrate specificity ATP-binding cassette transporter ABCG2 (Homo sapiens, UniProt Q9UNQ0); experiment: Inhibition of BCRP (unknown origin) expressed in dog MDCK-II cells using pheophorbide A as substrate preincubated for 20 mins followed by substrate addition and measured after 120 mins by flow cytometry analysis; type: cell-based; outline: as §3
T3 sequence (Q9UNQ0 whole entry): T2 sequence (Q9UNQ0 whole entry)

MRP1 [5] = target: T4, MRP1 (Homo sapiens, UniProt P33527); experiment: Inhibition of MRP1 in human NCI-H69AR cells at 10 uM incubated for 180 mins in presence of daunorubicin by flow cytometry analysis relative to control; type: cell-based; details: probe daunorubicin; outline: as §2
T4 sequence (P33527 whole entry): as the sequence (P33527 whole entry) above

MRP1 [6] = target: T4, MRP1; experiment: Inhibition of MRP1 in human NCI-H69AR cells assessed as maximum inhibition at 10 uM incubated for 180 mins in presence of daunorubicin by flow cytometry analysis relative to control; type: cell-based; details: probe daunorubicin; outline: as §2
P-gp (ABCB1) [7] = target: T1, P-gp (ABCB1); experiment: Inhibition of P-gp (unknown origin) expressed in dog MDCK-MDR1cells assessed as maximum inhibition at 10 uM by calcein AM accumulation assay relative to control; type: cell-based; details: MDCK-MDR1 cells, probe calcein AM

Sequence of ATP-dependent translocase ABCB1 (P08183 whole entry): as the sequence (P08183 whole entry) above

| IC50 [1] | inhibition at 0.5 h, 10 µM (P-gp (ABCB1) [2]) | IC50 [3] | inhibition at 2 h, 10 µM (BCRP (ABCG2)) | IC50 [4] | inhibition at 3 h, 10 µM (MRP1 [5]) | inhibition at 3 h, 10 µM (MRP1 [6]) | inhibition at 10 µM (P-gp (ABCB1) [7]) | SMILES |
| --- | --- | --- | --- | --- | --- | --- | --- | --- |
| – | > 25% | 638 nM | > 25% | – | > 25% | – | – | COc1ccccc1-n1cc(C#N)c2ncnc(N3CCN(CCc4ccccc4)CC3)c21 |
| 9.63 µM | – | – | – | – | – | – | – | N#Cc1c2n(c3c(N4CCN(CCc5ccccc5)CC4)ncnc13)CCCC2 |
| 10.7 µM | > 25% | 345 nM | > 25% | 11.6 µM | > 25% | 60% | 30% | c1ccc(CCN2CCN(c3ncnc4c3[nH]c3ccccc34)CC2)nc1 |
| 4.48 µM | > 25% | 405 nM | > 25% | 4.07 µM | > 25% | – | – | N#Cc1cn(Cc2ccccc2)c2c(N3CCN(CCc4c[nH]c5ccccc45)CC3)ncnc12 |
| – | > 25% | 1800 nM | > 25% | – | > 25% | – | – | N#Cc1cn(CCc2ccccc2)c2c(N3CCN(Cc4ccc5c(c4)OCO5)CC3)ncnc12 |
| – | > 25% | 1320 nM | > 25% | – | > 25% | – | – | CCOc1ccc(-n2cc(C#N)c3ncnc(N4CCN(CCc5ccccc5)CC4)c32)cc1 |
| 7.29 µM | > 25% | 859 nM | > 25% | – | > 25% | – | – | CCOc1ccc(-n2cc(C#N)c3ncnc(N4CCN(Cc5ccccc5)CC4)c32)cc1 |
| 1.64 µM | > 25% | 524 nM | > 25% | 1.39 µM | > 25% | – | – | N#Cc1cn(CCc2ccccc2)c2c(N3CCN(CCc4c[nH]c5ccccc45)CC3)ncnc12 |
| 1.28 µM | > 25% | 328 nM | > 25% | – | > 25% | – | – | N#Cc1cn(-c2ccccc2)c2c(N3CCN(CCc4c[nH]c5ccccc45)CC3)ncnc12 |
| 9.49 µM | > 25% | 363 nM | > 25% | 6.08 µM | > 25% | 60% | 30% | c1ccc(CN2CCN(c3ncnc4c3[nH]c3ccccc34)CC2)cc1 |
| 19.1 µM | > 25% | 327 nM | > 25% | 37.9 µM | > 25% | – | – | COc1ccccc1-n1cc(C#N)c2ncnc(N3CCN(Cc4ccccc4)CC3)c21 |
| – | > 25% | 751 nM | > 25% | – | > 25% | – | – | N#Cc1cn(-c2ccccc2)c2c(N3CCN(Cc4ccc5c(c4)OCO5)CC3)ncnc12 |

Further lines, the compound ahead of its results:

| SMILES | IC50 [1] | inhibition at 0.5 h, 10 µM (P-gp (ABCB1) [2]) | IC50 [3] | inhibition at 2 h, 10 µM (BCRP (ABCG2)) | IC50 [4] | inhibition at 3 h, 10 µM (MRP1 [5]) | inhibition at 3 h, 10 µM (MRP1 [6]) | inhibition at 10 µM (P-gp (ABCB1) [7]) |
| --- | --- | --- | --- | --- | --- | --- | --- | --- |
| N#Cc1c2n(c3c(N4CCN(Cc5ccc6c(c5)OCO6)CC4)ncnc13)CCCC2 | 13.9 µM | > 25% | 322 nM | > 25% | 14.6 µM | > 25% | – | – |
| c1ccc2c(c1)[nH]c1c(N3CCN(Cc4ccc5c(c4)OCO5)CC3)ncnc12 | 3.92 µM | > 25% | 717 nM | > 25% | 7.93 µM | > 25% | 60% | 30% |
| c1ccc2c(CCN3CCN(c4ncnc5c4[nH]c4ccccc45)CC3)c[nH]c2c1 | 3.5 µM | > 25% | 921 nM | > 25% | 6.21 µM | > 25% | 60% | 30% |
| N#Cc1c2n(c3c(N4CCN(C(=O)c5ccco5)CC4)ncnc13)CCCCC2 | – | > 25% | 1010 nM | > 25% | 12.9 µM | > 25% | – | – |
| O=C(c1ccco1)N1CCN(c2ncnc3c2[nH]c2ccccc23)CC1 | – | > 25% | 169 nM | > 25% | 6.06 µM | > 25% | 60% | 30% |
| N#Cc1cn(C2CC2)c2c(N3CCN(CCc4c[nH]c5ccccc45)CC3)ncnc12 | 3.85 µM | > 25% | 316 nM | > 25% | 18.9 µM | > 25% | – | – |
| c1ccc(N2CCN(c3ncnc4c3[nH]c3ccccc34)CC2)cc1 | – | > 25% | 146 nM | > 25% | 1.1 µM | > 25% | 60% | 30% |
| N#Cc1c2n(c3c(N4CCN(CCc5ccncc5)CC4)ncnc13)CCCCC2 | – | > 25% | 1140 nM | > 25% | 12.4 µM | 25% | – | – |
| N#Cc1c2n(c3c(N4CCN(Cc5ccc6c(c5)OCO6)CC4)ncnc13)CCCCC2 | 5.71 µM | > 25% | 1020 nM | > 25% | 23.7 µM | > 25% | – | – |
| CCn1cc(C#N)c2ncnc(N3CCN(CCc4c[nH]c5ccccc45)CC3)c21 | – | – | 855 nM | > 25% | 13.8 µM | > 25% | – | – |
| CCCn1cc(C#N)c2ncnc(N3CCN(CCc4c[nH]c5ccccc45)CC3)c21 | – | – | 468 nM | – | – | > 25% | – | – |
| N#Cc1c2n(c3c(N4CCN(c5ccccn5)CC4)ncnc13)CCCC2 | – | > 25% | 1020 nM | > 25% | 4.86 µM | 25% | – | – |
| N#Cc1c2n(c3c(N4CCN(CCc5c[nH]c6ccccc56)CC4)ncnc13)CCCCC2 | 1.71 µM | > 25% | 289 nM | > 25% | – | 25% | – | – |
| N#Cc1c2n(c3c(N4CCN(CCc5ccncc5)CC4)ncnc13)CCCC2 | – | > 25% | 672 nM | > 25% | 27.8 µM | 25% | – | – |
| N#Cc1c2n(c3c(N4CCN(c5ccccn5)CC4)ncnc13)CCCCC2 | – | > 25% | – | > 25% | – | 25% | – | – |
| c1ccc(N2CCN(c3ncnc4c3[nH]c3ccccc34)CC2)nc1 | 5 µM | > 25% | 495 nM | > 25% | 1.81 µM | > 25% | – | 30% |
| N#Cc1c2n(c3c(N4CCN(C(=O)c5ccco5)CC4)ncnc13)CCCC2 | – | > 25% | 883 nM | > 25% | 29.5 µM | > 25% | – | – |
| N#Cc1c2n(c3c(NCCc4c[nH]c5ccccc45)ncnc13)CCCC2 | – | > 25% | 957 nM | > 25% | – | 25% | – | – |
| Cn1cc(C#N)c2ncnc(N3CCN(CCc4c[nH]c5ccccc45)CC3)c21 | – | – | 337 nM | – | – | > 25% | – | – |
